Experimental data pooled from the literature.
Each line is one published result; the experiments were not run side by side. Converted amounts (≈) assume the structure as drawn.
Organism: Pichia kudriavzevii

Compound | test | system | conditions | endpoint | result
CCCCCCCCCCCCCN1CCNCC1 | microbial growth, broth dilution | ATCC6258 | 48 h | MIC | 0.975 µg/mL (≈ 3.63 µM)
CCCCCOc1c(OC)cc(NC(C)CCCNC(=O)C(N)Cc2ccccc2)c2nc(C(C)(C)C)ccc12 (stereo not shown) | microbial growth | ATCC6258 | – | IC50 | 7.37 µg/mL (≈ 13.4 µM)
CCCCCN1CCNCC1 | microbial growth, broth dilution | ATCC6258 | 48 h | MIC | > 31.3 µg/mL
CC(=O)N1CCN(c2ccc(OCC3COC(Cn4ccnc4)(c4ccc(Cl)cc4Cl)O3)cc2)CC1 (stereo not shown) | microbial growth | – | – | MIC90 | 1 µg/mL (≈ 1.88 µM)
C[C@@H]1[C@H](O)[C@@H](C)/C=C/C=C/C=C/C=C/C=C/C=C/C=C/[C@H](O[C@@H]2O[C@H](C)[C@@H](O)[C@H](N)[C@@H]2O)C[C@@H]2O[C@](O)(C[C@@H](O)C[C@@H](O)[C@H](O)CC[C@@H](O)C[C@@H](O)CC(=O)O[C@H]1C)C[C@H](O)[C@H]2C(=O)O | microbial growth | ATCC6258 | – | IC50 | 0.54 µg/mL (≈ 0.584 µM)
CCCCCOc1c(OC)cc(NC(C)CCCNC(=O)C(N)Cc2cc3ccccc3[nH]2)c2nc(C(C)(C)C)ccc12 (stereo not shown) | microbial growth | ATCC6258 | – | IC50 | 4.28 µg/mL (≈ 7.28 µM)
Fc1ccc(C2(Cn3cncn3)CO2)c(F)c1 (stereo not shown) | microbial growth, broth dilution | ATCC6258 | 48 h | MIC | > 31.3 µg/mL
C[C@@H]1[C@H](O)[C@@H](C)/C=C/C=C/C=C/C=C/C=C/C=C/C=C/[C@H](O[C@@H]2O[C@H](C)[C@@H](O)[C@H](N)[C@@H]2O)C[C@@H]2O[C@](O)(C[C@@H](O)C[C@@H](O)[C@H](O)CC[C@@H](O)C[C@@H](O)CC(=O)O[C@H]1C)C[C@H](O)[C@H]2C(=O)O | microbial growth | ATCC6258 | – | MIC | 1.25 µg/mL (≈ 1.35 µM)
Nc1[nH]c(=O)ncc1F | microbial growth | – | – | MIC90 | 8 µg/mL (≈ 62 µM)
CCCCOc1c(OC)cc(NC(C)CCCN)c2nc(C(C)(C)C)cc(C)c12 (stereo not shown) | microbial killing | ATCC6258 | – | MFC | 10 µg/mL (≈ 24.9 µM)
CC(C)C1=CC2=CC(=O)[C@H]3C(C)(C)CCC[C@]3(C)C2=C(O)C1=O | microbial growth | ATCC6258 | – | IC50 | 12 µg/mL (≈ 38.2 µM)
OC(CN1CCOCC1)(Cn1cncn1)c1ccc(F)cc1F (stereo not shown) | microbial growth, broth dilution | ATCC6258 | 48 h | MIC | > 31.3 µg/mL
CCC(C)n1ncn(-c2ccc(N3CCN(c4ccc(OCC5COC(Cn6cncn6)(c6ccc(Cl)cc6Cl)O5)cc4)CC3)cc2)c1=O (stereo not shown) | microbial growth | – | – | MIC90 | 0.5 µg/mL (≈ 0.709 µM)
CCCCCOc1c(OC)cc(NC(C)CCCNC(=O)C(N)CC(C)C)c2nc(C(C)(C)C)ccc12 (stereo not shown) | microbial growth | ATCC6258 | – | IC50 | 8.73 µg/mL (≈ 17 µM)
CN1CCNCC1 | microbial growth, broth dilution | ATCC6258 | 48 h | MIC | > 31.3 µg/mL
COc1cc(NC(C)CCCN)c2nc(C(C)(C)C)ccc2c1Oc1ccc(Cl)c(Cl)c1 (stereo not shown) | microbial growth | ATCC6258 | – | IC50 | 8.65 µg/mL (≈ 18.2 µM)
OC(Cn1cncn1)(Cn1cncn1)c1ccc(F)cc1F | microbial growth, broth dilution | – | 24 h | MIC90 | 256 µg/mL (≈ 836 µM)
CC[C@H](C)C[C@H](C)CCCCCCCCC(=O)N[C@H]1C[C@@H](O)[C@@H](NCCN)NC(=O)[C@@H]2[C@@H](O)CCN2C(=O)[C@H]([C@H](O)CCN)NC(=O)[C@H]([C@H](O)[C@@H](O)c2ccc(O)cc2)NC(=O)[C@@H]2C[C@@H](O)CN2C(=O)[C@H]([C@@H](C)O)NC1=O | microbial growth, broth dilution | ATCC6258 | 48 h | MIC | 0.48 µg/mL (≈ 0.439 µM)
C#CCCCCCCCCC=CCC(O)CC(O)CO (stereo not shown) | microbial growth, broth dilution | ATCC6258 | – | IC50 | > 8 µg/mL
CCCCCCOc1c(OC)cc(NC(C)CCCN)c2nc(C(C)(C)C)cc(C)c12 (stereo not shown) | microbial killing | ATCC6258 | – | MFC | 5 µg/mL (≈ 11.6 µM)
CN1CCN(CC(O)(Cn2cncn2)c2ccc(F)cc2F)CC1 (stereo not shown) | microbial growth, broth dilution | ATCC6258 | 48 h | MIC | 15.6 µg/mL (≈ 46.2 µM)
C=CCCCCCCCCCCCC(O)CC(O)CO (stereo not shown) | microbial growth, broth dilution | ATCC6258 | – | IC50 | > 200 µg/mL
